Reference: ChEMBL document CHEMBL1125879, “Synthesis and antimalarial activity of 2-aziridinyl- and 2,3-bis(aziridinyl)-1,4-naphthoquinonyl sulfonate and acylate derivatives” (J Med Chem, 1991)

Assay: In vitro antimalarial activity against human malaria parasite, P falciparum (Vietnam Smith strain)
Type: functional, Plasmodium falciparum
How it was run: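 P. falciparum in infected erythrocytes, semisynchronized cultures, initial parasitemia 1-3%, in RPMI 1640 with 25 mM HEPES, bicarbonate, 5% pooled calf serum; agents from 10^-2 M DMSO stocks at various concentrations, 48 h exposure with 1 μCi [3H]hypoxanthine per well throughout. Filter-harvested, scintillation counted. IC50 = 50% drop in incorporation vs drug-free controls, graphic extrapolation, mean of 2-4 observations.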

SMILES	IC50
O=C1C(N2CC2)=C(N2CC2)C(=O)c2c(OS(=O)(=O)c3ccccc3)cccc21	5.8 µM
Cc1cc(C)c(S(=O)(=O)Oc2cccc3c2C(=O)C(N2CC2)=C(N2CC2)C3=O)c(C)c1	3.9 µM
O=C1C(N2CC2)=CC(=O)c2c(OS(=O)(=O)c3ccccc3)cccc21	0.23 µM
O=C1/C(=N/CCCl)C=C(O)c2c(O)cccc21	4.3 µM
O=C1C=C(O)C(=O)c2ccccc21 [LAWSONE]	100 µM
CCc1ccc(S(=O)(=O)Oc2cccc3c2C(=O)C(N2CC2)=C(N2CC2)C3=O)cc1	4 µM
O=C1C(N2CC2)=C(N2CC2)C(=O)c2c(OC(=O)C34CC5CC(CC(C5)C3)C4)cccc21	5.4 µM
O=C1C(N2CC2)=CC(=O)c2c(OS(=O)(=O)c3cccc4ccccc34)cccc21	0.13 µM
O=C(Oc1cccc2c1C(=O)C(N1CC1)=C(N1CC1)C2=O)c1ccccc1	2.6 µM
CN(C)c1cccc2c(S(=O)(=O)Oc3cccc4c3C(=O)C(N3CC3)=C(N3CC3)C4=O)cccc12	3 µM
O=C(Oc1cccc2c1C(=O)C=C(N1CC1)C2=O)c1ccc(F)cc1	0.49 µM
O=C1C(N2CC2)=C(N2CC2)C(=O)c2c(OS(=O)(=O)/C=C/c3ccccc3)cccc21	5.8 µM
O=C1C(N2CC2)=CC(=O)c2c(OS(=O)(=O)c3ccc(F)cc3)cccc21	0.14 µM
Cc1ccc(C(=O)Oc2cccc3c2C(=O)C=C(N2CC2)C3=O)cc1	0.62 µM
COc1ccc(S(=O)(=O)Oc2cccc3c2C(=O)C=C(N2CC2)C3=O)cc1	0.16 µM
O=C1C(N2CC2)=C(N2CC2)C(=O)c2c(OS(=O)(=O)c3ccc(Br)cc3)cccc21	3.7 µM
O=C(Oc1cccc2c1C(=O)C=C(N1CC1)C2=O)c1ccccc1	0.45 µM
CN(C)C1=CC(=O)c2c(O)cccc2C1=O	1.6 µM
O=C1C(N2CC2)=C(N2CC2)C(=O)c2c(OS(=O)(=O)Cc3ccccc3)cccc21	2.4 µM
CC1(C)C2CCC1(CS(=O)(=O)Oc1cccc3c1C(=O)C(N1CC1)=C(N1CC1)C3=O)C(=O)C2 (centres undefined)	6 µM
O=C(Oc1cccc2c1C(=O)C=C(N1CC1)C2=O)c1ccco1	0.49 µM
CS(=O)(=O)Oc1cccc2c1C(=O)C=C(NCCCl)C2=O	8.5 µM

SMILES	IC50
COc1cc(C(=O)Oc2cccc3c2C(=O)C=C(N2CC2)C3=O)cc(OC)c1OC	0.16 µM
O=C1C(N2CC2)=CC(=O)c2c(OS(=O)(=O)/C=C/c3ccccc3)cccc21	0.17 µM
CN(C)c1cccc2c(S(=O)(=O)Oc3cccc4c3C(=O)C=C(NCCCl)C4=O)cccc12	2.9 µM
O=C1C(N2CC2)=C(N2CC2)C(=O)c2c(OS(=O)(=O)c3ccc(Cl)cc3)cccc21	3.2 µM
O=C1C(N2CC2)=C(N2CC2)C(=O)c2c(OS(=O)(=O)CCCCl)cccc21	3 µM
O=C(Oc1cccc2c1C(=O)C(N1CC1)=C(N1CC1)C2=O)c1ccco1	4.6 µM
CC(C)c1cc(C(C)C)c(S(=O)(=O)Oc2cccc3c2C(=O)C=C(N2CC2)C3=O)c(C(C)C)c1	0.28 µM
O=C1C(N2CC2)=CC(=O)c2c(O)cccc21	0.088 µM
CC1=CC(=O)c2ccccc2C1=O [MENADIONE]	3.4 µM
O=C1C(NCCCl)=CC(=O)c2c(OS(=O)(=O)Cc3ccccc3)cccc21	6.5 µM
CCc1ccc(S(=O)(=O)Oc2cccc3c2C(=O)C=C(N2CC2)C3=O)cc1	0.096 µM
O=C(Oc1cccc2c1C(=O)C(N1CC1)=C(N1CC1)C2=O)c1ccc(Cl)cc1	1.7 µM
O=C1C(N2CC2)=C(N2CC2)C(=O)c2c(OS(=O)(=O)c3ccc(I)cc3)cccc21	4.1 µM
Cc1ccc(S(=O)(=O)Oc2cccc3c2C(=O)C(N2CC2)=C(N2CC2)C3=O)cc1	4.6 µM
CC(C)(C)c1ccc(S(=O)(=O)Oc2cccc3c2C(=O)C=C(N2CC2)C3=O)cc1	0.024 µM
CC1=C(N2CC2)C(=O)c2c(O)cccc2C1=O	1.5 µM
O=C1C=CC(=O)c2c(O)cccc21 [JUGLONE]	3.7 µM
CS(=O)(=O)Oc1cccc2c1C(=O)C(N1CC1)=C(N1CC1)C2=O	3.2 µM
CN(C)c1cccc2c(S(=O)(=O)Oc3cccc4c3C(=O)C=C(N3CC3)C4=O)cccc12	0.29 µM
O=C(Oc1cccc2c1C(=O)C=C(N1CC1)C2=O)c1cccs1	0.47 µM
CC(C)c1cc(C(C)C)c(S(=O)(=O)Oc2cccc3c2C(=O)C(N2CC2)=C(N2CC2)C3=O)c(C(C)C)c1	3 µM
O=C(Oc1cccc2c1C(=O)C=C(N1CC1)C2=O)c1ccc(Cl)cc1	0.53 µM

SMILES	IC50
COc1ccc(C(=O)Oc2cccc3c2C(=O)C(N2CC2)=C(N2CC2)C3=O)cc1	3.7 µM
COc1cc(C(=O)Oc2cccc3c2C(=O)C(N2CC2)=C(N2CC2)C3=O)cc(OC)c1OC	3.4 µM
CC1=C(N2CC2)C(=O)c2c(OS(=O)(=O)c3ccc(C(C)(C)C)cc3)cccc2C1=O	3.6 µM
O=C(Oc1cccc2c1C(=O)C(N1CC1)=C(N1CC1)C2=O)c1cccs1	2.6 µM
O=C1C(N2CC2)=CC(=O)c2c(OS(=O)(=O)c3cccs3)cccc21	0.47 µM
O=C1C(N2CC2)=C(N2CC2)C(=O)c2c(OS(=O)(=O)c3cccc4ccccc34)cccc21	3.4 µM
COc1ccc(C(=O)Oc2cccc3c2C(=O)C=C(N2CC2)C3=O)cc1	0.54 µM
O=C1C(N2CC2)=CC(=O)c2c(OS(=O)(=O)c3cccc4cccnc34)cccc21	0.43 µM
O=C1C(N2CC2)=C(N2CC2)C(=O)c2c(O)cccc21	1.6 µM
CC1=CC(=O)c2c(O)cccc2C1=O [PLUMBAGIN]	2.4 µM
CN(C)S(=O)(=O)Oc1cccc2c1C(=O)C=C(NCCCl)C2=O	2.2 µM
C/N=C1\C=C(O)c2c(O)cccc2C1=O	3.7 µM
O=C1C(N2CC2)=C(N2CC2)C(=O)c2c(OS(=O)(=O)c3ccc([N+](=O)[O-])cc3)cccc21	7.6 µM
Cc1ccc(C(=O)Oc2cccc3c2C(=O)C(N2CC2)=C(N2CC2)C3=O)cc1	4.4 µM
CCCCCCCCCCCCCCCCS(=O)(=O)Oc1cccc2c1C(=O)C(N1CC1)=C(N1CC1)C2=O	20 µM
O=C1C(N2CC2)=CC(=O)c2c(OS(=O)(=O)c3ccc(I)cc3)cccc21	0.33 µM
O=C(Oc1cccc2c1C(=O)C(N1CC1)=C(N1CC1)C2=O)c1ccc(F)cc1	4.4 µM
O=C1C(N2CC2)=C(N2CC2)C(=O)c2c(OS(=O)(=O)c3ccc([N+](=O)[O-])c([N+](=O)[O-])c3)cccc21	2.4 µM
Cc1ccc(S(=O)(=O)Oc2cccc3c2C(=O)C=C(N2CC2)C3=O)cc1	0.2 µM
O=C(Oc1cccc2c1C(=O)C(N1CC1)=C(N1CC1)C2=O)c1cc(Cl)sc1Cl	3.9 µM
